Assay results reported in ChEMBL document CHEMBL2203197, “Design and synthesis of 2-aminothiazole based antimicrobials targeting MRSA” (2012).
Values after ≈ are worked out from the molar mass of the structure shown.

Tests used:
Assay type in all cases: functional
[1] = system: Escherichia coli; experiment: Antibacterial activity against Escherichia coli C600 N/puc19 after 24 hrs by CLSI broth microdilution method; settings: C600 N/puc19, 24 h
Procedure, shortened: (§1)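 Broth microdilution per CLSI in cation-adjusted Mueller–Hinton broth. MIC was taken as the lowest concentration inhibiting visible growth (turbidity).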

[2] = system: Staphylococcus aureus; experiment: Antibacterial activity against methicillin-resistant Staphylococcus aureus RN8175 after 24 hrs by CLSI broth microdilution method; settings: RN8175, 24 h
Procedure, shortened: (§2)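 Broth microdilution per CLSI in cation-adjusted Mueller–Hinton broth. Plates were incubated 24 h at 37 °C. MIC was taken as the lowest concentration that inhibited growth, judged by turbidity.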

[3] = system: Staphylococcus aureus; experiment: Antibacterial activity against methicillin-resistant Staphylococcus aureus USA-300 after 24 hrs by CLSI broth microdilution method; settings: USA-300, 24 h; procedure, shortened: as §2
[4] = system: Acinetobacter baumannii; experiment: Antibacterial activity against Acinetobacter baumannii UNMC 8872 after 24 hrs by CLSI broth microdilution method; settings: UNMC 8872, 24 h; procedure, shortened: as §1
[5] = system: Staphylococcus aureus; experiment: Antibacterial activity against methicillin-resistant Staphylococcus aureus UAMS-1 after 24 hrs by CLSI broth microdilution method; settings: UAMS-1, 24 h; procedure, shortened: as §2

SMILES | MIC [1] | MIC [2] | MIC [3] | MIC [4] | MIC [5]
CCOC(=O)COc1cccc(-c2cccc(-c3csc(N)n3)c2)c1 | > 256 µg/mL | > 256 µg/mL | > 256 µg/mL | – | –
CCOC(=O)c1cccc(-c2cccc(-c3csc(N)n3)c2)c1 | > 256 µg/mL | > 256 µg/mL | > 256 µg/mL | > 256 µg/mL | –
O=S(=O)(Nc1nc(-c2ccccc2Br)cs1)c1ccccc1 | > 256 µg/mL | 32 µg/mL (≈ 81 µM) | 128 µg/mL (≈ 324 µM) | – | –
O=S(=O)(Nc1nc(-c2ccc(Br)cc2)cs1)c1ccccc1 | > 256 µg/mL | 16 µg/mL (≈ 40.5 µM) | 64 µg/mL (≈ 162 µM) | > 256 µg/mL | –
COC(=O)c1ccc(-c2csc(N)n2)cc1 | > 256 µg/mL | 128 µg/mL (≈ 546 µM) | > 256 µg/mL | – | –
O=S(=O)(Nc1nc(-c2ccccc2F)cs1)c1ccccc1 | > 256 µg/mL | 32 µg/mL (≈ 95.7 µM) | 128 µg/mL (≈ 383 µM) | – | –
CCOC(=O)c1cccc(-c2ccc3sc(N)nc3c2)c1 | > 256 µg/mL | > 256 µg/mL | > 256 µg/mL | – | > 256 µg/mL
COC(=O)c1ccccc1-c1cccc(-c2csc(N)n2)c1 | > 256 µg/mL | > 256 µg/mL | > 256 µg/mL | – | > 256 µg/mL
CC(=O)OCC1=C(C(=O)O)N2C(=O)[C@@H](NC(=O)c3cccc(-c4csc(N)n4)c3)C2SC1 (stereo not given in full) | > 256 µg/mL | 16 µg/mL (≈ 33.7 µM) | 256 µg/mL (≈ 539 µM) | – | 256 µg/mL (≈ 539 µM)
Nc1nc(-c2ccc(N3CCOCC3)cc2)cs1 | > 256 µg/mL | 256 µg/mL (≈ 980 µM) | > 256 µg/mL | – | 128 µg/mL (≈ 490 µM)
Nc1nc(-c2ccc(N3CCCC3)cc2)cs1 | > 256 µg/mL | > 256 µg/mL | > 256 µg/mL | – | 256 µg/mL (≈ 1040 µM)
Nc1nc(-c2ccc(OC(F)(F)F)cc2)cs1 | > 256 µg/mL | 64 µg/mL (≈ 246 µM) | 64 µg/mL (≈ 246 µM) | – | –
Fc1cccc(Nc2nc(-c3ccc(N4CCCC4)cc3)cs2)c1 | > 256 µg/mL | > 256 µg/mL | > 256 µg/mL | – | 2 µg/mL (≈ 5.89 µM)
O=S(=O)(Nc1nc(C23CC4CC(CC(C4)C2)C3)cs1)c1cccc(C(F)(F)F)c1 | > 256 µg/mL | > 256 µg/mL | > 256 µg/mL | – | 128 µg/mL (≈ 289 µM)
CO/N=C(\C(=O)N[C@@H]1C(=O)N2C(C(=O)O)=C(CSc3nc(=O)c(O)nn3C)CS[C@H]12)c1csc(N)n1 [CEFTRIAXONE] | 2 µg/mL (≈ 3.61 µM) | 16 µg/mL (≈ 28.9 µM) | 128 µg/mL (≈ 231 µM) | 8 µg/mL (≈ 14.4 µM) | 8 µg/mL (≈ 14.4 µM)
Nc1nc(-c2cccc(-c3cccc(C(=O)O)c3)c2)cs1 | > 256 µg/mL | > 256 µg/mL | > 256 µg/mL | > 256 µg/mL | –

SMILES | MIC [1] | MIC [2] | MIC [3] | MIC [4] | MIC [5]
Nc1nc(-c2cccc(-c3ccc(C(=O)O)cc3)c2)cs1 | > 256 µg/mL | > 256 µg/mL | > 256 µg/mL | > 256 µg/mL | –
CCOC(=O)COc1ccc(-c2cccc(-c3csc(N)n3)c2)cc1 | > 256 µg/mL | 256 µg/mL (≈ 722 µM) | > 256 µg/mL | – | –
CCOC(=O)CCc1ccc(-c2cccc(-c3csc(N)n3)c2)cc1 | > 256 µg/mL | 256 µg/mL (≈ 726 µM) | > 256 µg/mL | – | –
COc1ccc(-c2csc(N)n2)cc1 | > 256 µg/mL | > 256 µg/mL | > 256 µg/mL | – | –
Nc1nc(-c2ccc(-c3cccc(OC(F)(F)F)c3)cc2)cs1 | > 256 µg/mL | 2 µg/mL (≈ 5.95 µM) | > 256 µg/mL | – | –
Nc1nc(-c2ccc3ccccc3c2)cs1 | > 256 µg/mL | > 256 µg/mL | > 256 µg/mL | – | 256 µg/mL (≈ 1130 µM)
O=S(=O)(Nc1nc2c(s1)CCCC2)c1cccc(C(F)(F)F)c1 | > 256 µg/mL | > 256 µg/mL | > 256 µg/mL | – | > 256 µg/mL
Nc1nc(-c2ccccc2-c2cccc(OC(F)(F)F)c2)cs1 | > 256 µg/mL | 16 µg/mL (≈ 47.6 µM) | 16 µg/mL (≈ 47.6 µM) | – | –
Fc1cccc(Nc2nc(-c3cccc(Br)c3)cs2)c1 | > 256 µg/mL | 4 µg/mL (≈ 11.5 µM) | 4 µg/mL (≈ 11.5 µM) | – | 2 µg/mL (≈ 5.73 µM)
CCOC(=O)c1cccc(-c2ccccc2-c2csc(N)n2)c1 | > 256 µg/mL | 32 µg/mL (≈ 98.6 µM) | 256 µg/mL (≈ 789 µM) | > 256 µg/mL | –
Nc1nc2ccc(-c3cccc(OC(F)(F)F)c3)cc2s1 | > 256 µg/mL | 8 µg/mL (≈ 25.8 µM) | 16 µg/mL (≈ 51.6 µM) | – | –
Nc1nc(-c2cc3ccccc3o2)cs1 | > 256 µg/mL | > 256 µg/mL | > 256 µg/mL | – | 256 µg/mL (≈ 1180 µM)
COC(=O)c1cccc(-c2csc(N)n2)c1 | > 256 µg/mL | > 256 µg/mL | > 256 µg/mL | – | –
Nc1nc2cc(-c3cccc(OC(F)(F)F)c3)ccc2s1 | > 256 µg/mL | 8 µg/mL (≈ 25.8 µM) | 8 µg/mL (≈ 25.8 µM) | – | –
Nc1nc(-c2cccc(-c3cccc(OC(F)(F)F)c3)c2)cs1 | > 256 µg/mL | 4 µg/mL (≈ 11.9 µM) | 8 µg/mL (≈ 23.8 µM) | – | –
Fc1cccc(Nc2nc(-c3ccc(N4CCOCC4)cc3)cs2)c1 | > 256 µg/mL | > 256 µg/mL | > 256 µg/mL | – | 256 µg/mL (≈ 720 µM)
